We go through one compound from ChEMBL document CHEMBL4680124, “2-Styryl-4-aminoquinazoline derivatives as potent DNA-cleavage, p53-activation and in vivo effective anticancer agents” (Eur J Med Chem, 2020).

Structures are written as SMILES. Calls of active or inactive are those of the source. No cut-off for these calls is given here.

As a reminder, the IC50 is the point on the concentration scale where inhibition reaches its midpoint.

The subject of data set [1] is MGC-803. The data set is described as follows: Cell cycle arrest in human MGC-803 cells assessed as accumulation at G2/M phase at 0.25 uM after 48 hrs by propidium iodide staining-based flow cytometric analysis (reference value: 7.94%). Type of data set: functional. On the technique in general: Flow cytometry measures light scatter and fluorescence of single cells or particles in a stream.

Data set [2] relates to MGC-803. The data set is described as follows: Cell cycle arrest in human MGC-803 cells assessed as accumulation at G1 phase at 0.25 uM after 48 hrs by propidium iodide staining-based flow cytometric analysis (reference value: 46.96 %). Type of data set: functional.
The subject of another data set is Mus musculus. Briefly: Toxicity against BALB/c nude mouse xenografted with human MGC-803 cells assessed as body weight at 10 mg/kg, ip administered every 2 days and measured 3 times per week for 16 days. Format: organism-based. To be noted: in vivo, 384 h, time 16 day. In short, it runs like this: (§1)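 Male BALB/c nude mice, 6 weeks old, received 5×10^6 MGC-803 cells subcutaneously in the flank. At about 80 mm3, mice were randomized (n = 6/group). They were dosed i.p. every 2 days with vehicle (5% DMSO in saline, v/v) or drug in DMSO/saline at 1.0 or 2.0 mg/mL. Body weight was recorded three times weekly; mean ± SD.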
On the technique in general: Xenograft models place foreign cells or tissue in a host animal.

Data set [3] relates to MGC-803. The data set is described as follows: Induction of apoptosis in human MGC-803 cells assessed as increase in Bax expression at 0.5 to 2.5 uM measured after 24 hrs by Western blot analysis. Type of data set: functional, cell-based. To be noted: dose 0.5-2.5 µM. In short, it runs like this: (§2)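 MGC-803 cells (2×10^6) plated overnight, then treated for 24 h at 0.5, 1.0 or 2.5 µM (test agent) or 5.0 µM (comparator). Whole-cell lysates separated by SDS-PAGE, transferred to PVDF and probed with primary antibodies. AP-linked anti-rabbit IgG, ECL detection, β-actin loading control. Representative of three experiments.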

Data set [4] deals with MGC-803. The data set is described as follows: Induction of apoptosis in human MGC-803 cells assessed as nuclear fragmentation incubated at 0.5 to 2.5 uM for 24 hrs by Hoechst 33258 staining based analysis. Type of data set: functional, cell-based. The conditions noted are these: dose 0.5-2.5 µM. In short, it runs like this: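 Cells in six-well plates were treated for the indicated time, then fixed 10 min in 4% paraformaldehyde and washed twice in PBS. Nuclei were stained 5 min with Hoechst 33258, washed twice in PBS and examined by fluorescence microscopy.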

The test system of data set [5] is MGC-803. Briefly: Cell cycle arrest in human MGC-803 cells assessed as accumulation at G1 phase at 0.125 uM after 48 hrs by propidium iodide staining-based flow cytometric analysis (reference value: 46.96 %). Type of data set: functional.
The subject of the next data set is PC-3. Briefly: Cytotoxicity against human PC-3 cells assessed as reduction in cell viability preincubated for 48 hrs and measured after 4 hrs by MTT assay. Format: functional, cell-based. (Formazan colour is commonly taken as a measure of viable cells.)
Data set [6] concerns MGC-803. The data set is described as follows: Induction of apoptosis in human MGC-803 cells assessed as increase in Bim expression at 0.5 to 2.5 uM measured after 24 hrs by Western blot analysis. Type of data set: functional, cell-based. The conditions noted are these: dose 0.5-2.5 µM. In short, it runs like this:
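MGC-803 cells (2×10^6) cultured overnight, then exposed 24 h to 0.5, 1.0 or 2.5 μM, or 5.0 μM for the reference agent. Lysates were resolved by SDS-PAGE, transferred to PVDF and probed with primary antibodies. Detection used AP-linked anti-rabbit IgG and ECL. β-actin served as loading control.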

Data set [7] concerns MGC-803. Briefly: Cell cycle arrest in human MGC-803 cells assessed as accumulation at S phase at 0.25 uM after 48 hrs by propidium iodide staining-based flow cytometric analysis (reference value: 45.1 %). Type of data set: functional.
Data set [8] concerns MGC-803. The data set is described as follows: Induction of apoptosis in human MGC-803 cells assessed as necrotic cells at 2.5 uM measured after 24 hrs by Annexin-V/propidium iodide staining-based flow cytometric analysis (Rvb =6.05%).
The test system of data set [9] is MGC-803. The data set is described as follows: Antitumor activity against human MGC-803cells xenografted in BALB/C nude mouse assessed as reduction in tumor volume at 20 mg/kg, ip administered every 2 days and measured 3 times per week. Format: functional, organism-based. To be noted: time 2.0 day. In short, it runs like this: (§3)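 Male BALB/c nude mice, 6 weeks old, given 5×10^6 MGC-803 cells s.c. in the flank. When tumors reached about 80 mm3, mice were randomized (n = 6/group) and dosed i.p. every 2 days. Vehicle was 5% DMSO in saline. Drug solutions were 1.0 or 2.0 mg/mL (DMSO/saline). Tumor length and width plus body weight were measured three times weekly; volume = lw²/2. Mean ± SD.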

The subject of data set [10] is MGC-803. The data set is described as follows: Induction of apoptosis in human MGC-803 cells assessed as late apoptotic cells at 0.5 uM measured after 24 hrs by Annexin-V/propidium iodide staining-based flow cytometric analysis (Rvb =0.93%).
The test system of data set [11] is MGC-803. The data set is described as follows: Induction of DNA damage in human MGC-803 cells assessed as increase in p-p53 level at 2.5 uM measured after 24 hrs by Western blot analysis. Format: functional, cell-based. Put shortly:
as §2

The nature of data set [12]: Induction of mitochondria membrane potential loss in human MGC-803 cells assessed as increase in green fluorescence at 1 uM incubated 24 hrs by JC-1 probe based flow cytometry analysis (reference value: 4.67%). Type of data set: functional.
Data set [13] can be described thus: Induction of mitochondria membrane potential loss in human MGC-803 cells assessed as increase in green fluorescence at 2.5 uM incubated 24 hrs by JC-1 probe based flow cytometry analysis (reference value: 4.67%). Format: functional.
Data set [14] relates to MGC-803. The data set is described as follows: Cell cycle arrest in human MGC-803 cells assessed as accumulation at G1 phase at 0.5 uM after 48 hrs by propidium iodide staining-based flow cytometric analysis (reference value: 46.96 %). Type of data set: functional.
The subject of data set [15] is MGC-803. The data set is described as follows: Antitumor activity against human MGC-803cells xenografted in BALB/C nude mouse assessed as tumor growth inhibition at 20 mg/kg, ip administered every 2 days and measured 3 times per week for 16 days. Format: functional. The conditions noted are these: MGC-803, ip, 384 h, time 16 day, read-out: TGI. In short, it runs like this: as §3

For data set [16], the system named is Calf thymus DNA. The data set is described as follows: Binding affinity to calf thymus DNA assessed as quenching in emission band measured at 0.5:1 to 5:1 compound to EB ratio by ethidium bromide competitive displacement assay. The conditions noted are these: Bos taurus. Put shortly: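 Competitive displacement using EB (10 µM) with ct-DNA (20 µM) in Tris-HCl, pH 7.4, 25 °C. Compound added stepwise from 10 to 100 µM; 5 min equilibration after each addition, then fluorescence emission recorded (slits 5 nm). Quenching constant from the Stern–Volmer equation.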

Data set [17] in a line: Toxicity against BALB/c nude mouse xenografted with human MGC-803 cells assessed as body weight at 20 mg/kg, ip administered every 2 days and measured 3 times per week for 16 days. Type of data set: organism-based. The conditions noted are these: in vivo, 384 h, time 16 day. Put shortly: as §1
Data set [18] relates to MGC-803. The data set is described as follows: Induction of apoptosis in human MGC-803 cells assessed as late apoptotic cells at 2.5 uM measured after 24 hrs by Annexin-V/propidium iodide staining-based flow cytometric analysis (Rvb =0.93%).
Data set [19] relates to Calf thymus DNA. Briefly: Binding affinity to calf thymus DNA assessed as hypochromism by measuring absorption spectra at 20 uM incubated for 5 mins by UV-Vis absorption spectrometry. Type of data set: tissue-based. The conditions noted are these: Bos taurus. Put shortly:
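Compound at 20 µM in Tris-HCl buffer, 25 °C, titrated with ct-DNA at [DNA]/[compound] 0 to 1.0 in steps of 0.1. Absorption spectra recorded at 295–360 nm after 5 min equilibration following each addition.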

Take `NCCCCNc1nc(/C=C/c2ccc([N+](=O)[O-])cc2)nc2ccccc12`: the Activity is reported as 55.43% in the data set on MGC-803 [1]; 7.66% in the data set on MGC-803 [2]; “Non-Toxic” with Mus musculus; 35.39% in the data set with MGC-803 [5]; 36.91% in the data set on MGC-803 [7]; 1.27% in the data set with MGC-803 [8]. Besides, the Activity in the data set on MGC-803 [10] was 6.91%; in data set [12], 13.9%; in [13] it was 22.6%; in the data set on MGC-803 [14], 1.44%; in data set [17], “Non-Toxic”; with MGC-803 [18] it was 55.9%. In addition, the result with MGC-803 [3], with MGC-803 [4], with MGC-803 [6], with MGC-803 [9], in the data set on MGC-803 [11] and with Calf thymus DNA [16] was Active. For the same compound, the result in the data set on Calf thymus DNA [19] was Active. Also, in the data set on PC-3, the IC50 amounted to 4.53 µM. Further, in the data set with MGC-803 [15], the inhibition in vivo at 20 mg/kg turned out to be 61.8%.
